Reference: ChEMBL document CHEMBL4038328, “Structure-Guided Optimization of HIV Integrase Strand Transfer Inhibitors” (J Med Chem, 2017)

Key:
[1] = Inhibition of HIV1 integrase 3' processing activity using 5'-end 32P labeled DNA substrate measured after 2 hrs by PAGE based phosphor imaging method; set-up: species or system Human immunodeficiency virus 1
Method in brief: (§1)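 Gel-based assay, Mg2+ cofactor: 400 nM integrase with 20 nM DNA substrate 5′-32P-labeled on transferred strand in 50 mM MOPS pH 7.2, 7.5 mM MgCl2, 14 mM 2-mercaptoethanol, inhibitor or DMSO; 2 h at 37 °C. Stopped with formamide/SDS loading buffer; products resolved on 16% denaturing polyacrylamide gels, quantified by phosphorimaging.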

[2] = system: Human immunodeficiency virus 1; experiment: Antiviral activity against VSV-G pseudotyped HIV1 harboring integrase R263K mutant infected in HOS cells pretreated […] for 3 hrs followed by viral infection measured after 48 hrs by luciferase reporter gene assay relative to dolutegravir; format: functional
[3] = system: Human immunodeficiency virus 1; experiment: Selectivity ratio of EC50 for VSV-G pseudotyped HIV1 harboring integrase R263K mutant infected in HOS cells to EC50 for VSV-G pseudotyped HIV1 harboring wild-type integrase infected in HOS cells; format: functional
Method in brief: (§2)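 Fold change is the EC50 against the mutant-IN vector divided by the EC50 against the WT-IN vector. Both come from the single-round luciferase infectivity assay in HOS cells, with a 3 h compound pretreatment followed by 48 h infection.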

[4] = system: Human immunodeficiency virus 1; experiment: Antiviral activity against VSV-G pseudotyped HIV1 harboring integrase T66I mutant infected in HOS cells pretreated […] for 3 hrs followed by viral infection measured after 48 hrs by luciferase reporter gene assay relative to dolutegravir; format: functional
[5] = system: Human immunodeficiency virus 1; experiment: Antiviral activity against VSV-G pseudotyped HIV1 harboring integrase Y143R mutant infected in HOS cells pretreated […] for 3 hrs followed by viral infection measured after 48 hrs by luciferase reporter gene assay relative to dolutegravir; format: functional
[6] = system: Human immunodeficiency virus 1; experiment: Antiviral activity against VSV-G pseudotyped HIV1 harboring integrase G140S/Q148H double mutant infected in HOS cells pretreated […] for 3 hrs followed by viral infection measured after 48 hrs by luciferase reporter gene assay relative to dolutegravir; format: functional
[7] = system: Human immunodeficiency virus 1; experiment: Selectivity ratio of EC50 for VSV-G pseudotyped HIV1 harboring integrase H51Y mutant infected in HOS cells to EC50 for VSV-G pseudotyped HIV1 harboring wild-type integrase infected in HOS cells; format: functional; method in brief: as §2
[8] = system: Human immunodeficiency virus 1; experiment: Antiviral activity against VSV-G pseudotyped HIV1 harboring integrase G140S/Q148H double mutant infected in HOS cells pretreated […] for 3 hrs followed by viral infection measured after 48 hrs by luciferase reporter gene assay; format: functional, cell-based; settings: Human immunodeficiency virus 1, HOS
Method in brief: (§3)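 Single-round luciferase HIV-1 vector (pNLNgoMIVR−ΔLUC carrying WT or mutant IN) was pseudotyped with VSV-g by calcium phosphate co-transfection of 293 cells, and supernatant was harvested after 48 h. HOS cells were seeded at 4000/well in DMEM with 5% FBS and 5% newborn calf serum. They were pretreated 3 h at 37 °C with 5–0.0001 μM (11 serial dilutions), then infected for 48 h. Luminescence was normalized to untreated cells, and EC50 came from nonlinear regression.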

[9] = system: Human immunodeficiency virus 1; experiment: Antiviral activity against VSV-G pseudotyped HIV1 harboring wild-type integrase infected in HOS cells pretreated […] for 3 hrs followed by viral infection measured after 48 hrs by luciferase reporter gene assay; format: functional, cell-based; settings: Human immunodeficiency virus 1, HOS; method in brief: as §3
[10] = system: Human immunodeficiency virus 1; experiment: Selectivity ratio of EC50 for VSV-G pseudotyped HIV1 harboring integrase Y143R mutant infected in HOS cells to EC50 for VSV-G pseudotyped HIV1 harboring wild-type integrase infected in HOS cells; format: functional; method in brief: as §2
[11] = system: Human immunodeficiency virus 1; experiment: Selectivity ratio of EC50 for VSV-G pseudotyped HIV1 harboring integrase G118R mutant infected in HOS cells to EC50 for VSV-G pseudotyped HIV1 harboring wild-type integrase infected in HOS cells; format: functional; method in brief: as §2
[12] = system: Human immunodeficiency virus 1; experiment: Selectivity ratio of EC50 for VSV-G pseudotyped HIV1 harboring integrase E92Q mutant infected in HOS cells to EC50 for VSV-G pseudotyped HIV1 harboring wild-type integrase infected in HOS cells; format: functional; method in brief: as §2
HOS = experiment: (§4) Cytotoxicity against HOS cells assessed as reduction in cell viability after 48 hrs by ATPLite luminescence assay; format: cell-based; settings: human, hos, 48 h
Method in brief: (§5)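 HOS cells seeded at 4000 per well the day before, exposed to compounds over 250 to 0.05 μM at 37 °C for 48 h. ATP measured by luminescence after lysis and 20 min signal development at room temperature.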

[13] = system: Human immunodeficiency virus 1; experiment: Antiviral activity against VSV-G pseudotyped HIV1 harboring integrase E92Q mutant infected in HOS cells pretreated […] for 3 hrs followed by viral infection measured after 48 hrs by luciferase reporter gene assay relative to dolutegravir; format: functional
[14] = system: Human immunodeficiency virus 1; experiment: Antiviral activity against VSV-G pseudotyped HIV1 harboring integrase T66I mutant infected in HOS cells pretreated […] for 3 hrs followed by viral infection measured after 48 hrs by luciferase reporter gene assay; format: functional, cell-based; settings: Human immunodeficiency virus 1, HOS; method in brief: as §3
[15] = Inhibition of HIV1 integrase strand transfer activity using 5'-end 32P labeled DNA substrate measured after 2 hrs by PAGE based phosphor imaging method; set-up: species or system Human immunodeficiency virus 1; method in brief: as §1
[16] = system: Human immunodeficiency virus 1; experiment: Antiviral activity against VSV-G pseudotyped HIV1 harboring integrase E92Q mutant infected in HOS cells pretreated […] for 3 hrs followed by viral infection measured after 48 hrs by luciferase reporter gene assay; format: functional, cell-based; settings: Human immunodeficiency virus 1, HOS; method in brief: as §3
[17] = system: Human immunodeficiency virus 1; experiment: Selectivity ratio of EC50 for VSV-G pseudotyped HIV1 harboring integrase T66I mutant infected in HOS cells to EC50 for VSV-G pseudotyped HIV1 harboring wild-type integrase infected in HOS cells; format: functional; method in brief: as §2
[18] = system: Human immunodeficiency virus 1; experiment: Antiviral activity against VSV-G pseudotyped HIV1 harboring integrase H51Y/R263K double mutant infected in HOS cells pretreated […] for 3 hrs followed by viral infection measured after 48 hrs by luciferase reporter gene assay relative to dolutegravir; format: functional
[19] = system: Human immunodeficiency virus 1; experiment: Selectivity ratio of EC50 for VSV-G pseudotyped HIV1 harboring integrase G140S/Q148H mutant infected in HOS cells to EC50 for VSV-G pseudotyped HIV1 harboring wild-type integrase infected in HOS cells; format: functional; method in brief: as §2
[20] = system: Human immunodeficiency virus 1; experiment: Antiviral activity against VSV-G pseudotyped HIV1 harboring integrase G118R mutant infected in HOS cells pretreated […] for 3 hrs followed by viral infection measured after 48 hrs by luciferase reporter gene assay; format: functional, cell-based; settings: Human immunodeficiency virus 1, HOS; method in brief: as §3
[21] = system: Human immunodeficiency virus 1; experiment: Antiviral activity against VSV-G pseudotyped HIV1 harboring integrase Y143R mutant infected in HOS cells pretreated […] for 3 hrs followed by viral infection measured after 48 hrs by luciferase reporter gene assay; format: functional, cell-based; settings: Human immunodeficiency virus 1, HOS; method in brief: as §3
[22] = system: Human immunodeficiency virus 1; experiment: Antiviral activity against VSV-G pseudotyped HIV1 harboring integrase G118R mutant infected in HOS cells pretreated […] for 3 hrs followed by viral infection measured after 48 hrs by luciferase reporter gene assay relative to dolutegravir; format: functional
[23] = system: Human immunodeficiency virus 1; experiment: Antiviral activity against VSV-G pseudotyped HIV1 harboring integrase H51Y/R263K double mutant infected in HOS cells pretreated […] for 3 hrs followed by viral infection measured after 48 hrs by luciferase reporter gene assay; format: functional, cell-based; settings: Human immunodeficiency virus 1, HOS; method in brief: as §3
[24] = system: Human immunodeficiency virus 1; experiment: Antiviral activity against VSV-G pseudotyped HIV1 harboring integrase H51Y mutant infected in HOS cells pretreated […] for 3 hrs followed by viral infection measured after 48 hrs by luciferase reporter gene assay; format: functional, cell-based; settings: Human immunodeficiency virus 1, HOS; method in brief: as §3
[25] = system: Human immunodeficiency virus 1; experiment: Antiviral activity against VSV-G pseudotyped HIV1 harboring wild-type integrase infected in HOS cells pretreated […] for 3 hrs followed by viral infection measured after 48 hrs by luciferase reporter gene assay relative to dolutegravir; format: functional
[26] = system: Human immunodeficiency virus 1; experiment: Antiviral activity against VSV-G pseudotyped HIV1 harboring integrase N155H mutant infected in HOS cells pretreated […] for 3 hrs followed by viral infection measured after 48 hrs by luciferase reporter gene assay relative to dolutegravir; format: functional
[27] = system: Human immunodeficiency virus 1; experiment: Antiviral activity against VSV-G pseudotyped HIV1 harboring integrase R263K mutant infected in HOS cells pretreated […] for 3 hrs followed by viral infection measured after 48 hrs by luciferase reporter gene assay; format: functional, cell-based; settings: Human immunodeficiency virus 1, HOS; method in brief: as §3
[28] = system: Human immunodeficiency virus 1; experiment: Antiviral activity against VSV-G pseudotyped HIV1 harboring integrase H51Y mutant infected in HOS cells pretreated […] for 3 hrs followed by viral infection measured after 48 hrs by luciferase reporter gene assay relative to dolutegravir; format: functional
[29] = system: Human immunodeficiency virus 1; experiment: Selectivity ratio of EC50 for VSV-G pseudotyped HIV1 harboring integrase H51Y/R263K double mutant infected in HOS cells to EC50 for VSV-G pseudotyped HIV1 harboring wild-type integrase infected in HOS cells; format: functional; method in brief: as §2
[30] = system: Human immunodeficiency virus 1; experiment: Selectivity ratio of EC50 for VSV-G pseudotyped HIV1 harboring integrase N155H mutant infected in HOS cells to EC50 for VSV-G pseudotyped HIV1 harboring wild-type integrase infected in HOS cells; format: functional; method in brief: as §2
[31] = as §4; format: cell-based; settings: human, HOS cells; method in brief: as §5
[32] = system: Human immunodeficiency virus 1; experiment: Antiviral activity against VSV-G pseudotyped HIV1 harboring integrase N155H mutant infected in HOS cells pretreated […] for 3 hrs followed by viral infection measured after 48 hrs by luciferase reporter gene assay; format: functional, cell-based; settings: Human immunodeficiency virus 1, HOS; method in brief: as §3

SMILES	IC50 [1] [nM]	fold change (FC) [2]	Ratio EC50 [3]	fold change (FC) [4]	fold change (FC) [5]	fold change (FC) [6]	Ratio EC50 [7]	EC50 [8] [nM]	EC50 [9] [nM]	Ratio EC50 [10]	Ratio EC50 [11]	Ratio EC50 [12]	fold change (FC) [13]	EC50 [14] [nM]	IC50 [15] [nM]	EC50 [16] [nM]	Ratio EC50 [17]	fold change (FC) [18]	Ratio EC50 [19]	EC50 [20] [nM]	also measured
COC(=O)CCc1cnc2c(c1)c(N)c(C(=O)NCc1ccc(F)cc1F)c(=O)n2O	2900	0.05	0.7	0.59	0.16	0.91	0.9	5.3	0.67	1	7	3	0.87	0.53	3.1	2	0.8	0.15	8	4.8	CC50 (HOS): > 250000 nM; EC50 [21]: 0.67 nM; fold change (FC) [22]: 0.37; EC50 [23]: 2.4 nM; EC50 [24]: 0.63 nM; fold change (FC) [25]: 0.42; fold change (FC) [26]: 0.64; EC50 [27]: 0.5 nM; fold change (FC) [28]: 0.2; Ratio EC50 [29]: 3; Ratio EC50 [30]: 3
Nc1c(C(=O)NCc2ccc(F)cc2F)c(=O)n(O)c2ncc(CCCCCO)cc12	8200	0.24	2	1.03	0.71	1.62	3	9.4	1.3	2	4	3	1.65	0.93	2.7	3.8	0.7	0.16	7	5.3	CC50 at 48 h [31]: > 250000 nM; EC50 [21]: 3 nM; fold change (FC) [22]: 0.41; EC50 [23]: 2.6 nM; EC50 [24]: 3.8 nM; fold change (FC) [25]: 0.81; fold change (FC) [26]: 0.67; EC50 [27]: 2.6 nM; fold change (FC) [28]: 1.19; Ratio EC50 [29]: 2; Ratio EC50 [30]: 2; EC50 [32]: 2.4 nM
